Data published in ChEMBL document CHEMBL2086318, “Synthesis and in vitro antimycobacterial activity of 2-methoxybenzanilides and their thioxo analogues” (Eur J Med Chem, 2012).
In brackets after ≈: the same amount, converted by molar mass.

Tests used:
Format in all cases: functional
[1] = system: Mycobacterium tuberculosis; test: Antimycobacterial activity against Mycobacterium tuberculosis My 331/88 after 21 days by micromethod; conditions: My 331/88, 504 h
How it was run: (§1)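 MIC by micromethod at 37 °C, read after 14 and 21 days. Inocula were M. tuberculosis My 331/88 at 10^-3 dilution and M. avium My 330/88 at 10^-5 dilution. Compounds added in DMSO across 1000, 500, 250, 125, 62.5, 32, 16, 8, 4, 2, 1 and 0.5; isoniazid standard in sterile water. MIC taken as the lowest concentration inhibiting growth.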

Mycobacterium kansasii [2] = test: Antimycobacterial activity against Mycobacterium kansasii My 6509/96 clinical isolate after 14 days by micromethod; conditions: My 6509/96, 336 h
Mycobacterium kansasii [3] = test: Antimycobacterial activity against Mycobacterium kansasii My 235/80 after 21 days by micromethod; conditions: My 235/80, 504 h
Mycobacterium kansasii [4] = test: Antimycobacterial activity against Mycobacterium kansasii My 6509/96 clinical isolate after 21 days by micromethod; conditions: My 6509/96, 504 h
[5] = system: Mycobacterium tuberculosis; test: Antimycobacterial activity against Mycobacterium tuberculosis My 331/88 after 14 days by micromethod; conditions: My 331/88, 336 h; how it was run: as §1
Mycobacterium kansasii [6] = test: Antimycobacterial activity against Mycobacterium kansasii My 235/80 after 14 days by micromethod; conditions: My 235/80, 336 h
Mycobacterium avium [7] = test: Antimycobacterial activity against Mycobacterium avium My 330/88 after 14 days by micromethod; conditions: My 330/88, 336 h
Mycobacterium kansasii [8] = test: Antimycobacterial activity against Mycobacterium kansasii My 235/80 after 7 days by micromethod; conditions: My 235/80, 168 h
Mycobacterium avium [9] = test: Antimycobacterial activity against Mycobacterium avium My 330/88 after 21 days by micromethod; conditions: My 330/88, 504 h
Mycobacterium kansasii [10] = test: Antimycobacterial activity against Mycobacterium kansasii My 6509/96 clinical isolate after 7 days by micromethod; conditions: My 6509/96, 168 h

SMILES | MIC [1] | MIC (Mycobacterium kansasii [2]) | MIC (Mycobacterium kansasii [3]) | MIC (Mycobacterium kansasii [4]) | MIC [5] | MIC (Mycobacterium kansasii [6]) | MIC (Mycobacterium avium [7]) | MIC (Mycobacterium kansasii [8]) | MIC (Mycobacterium avium [9]) | MIC (Mycobacterium kansasii [10])
COc1ccc(Cl)cc1C(=S)Nc1cccc(Cl)c1 | 16 µM (≈ 5 µg/mL) | 16 µM (≈ 5 µg/mL) | 16 µM (≈ 5 µg/mL) | 32 µM (≈ 9.99 µg/mL) | 16 µM (≈ 5 µg/mL) | 16 µM (≈ 5 µg/mL) | 32 µM (≈ 9.99 µg/mL) | 8 µM (≈ 2.5 µg/mL) | 32 µM (≈ 9.99 µg/mL) | 16 µM (≈ 5 µg/mL)
COc1cc(Cl)ccc1C(=S)Nc1cccc([N+](=O)[O-])c1 | 16 µM (≈ 5.16 µg/mL) | 16 µM (≈ 5.16 µg/mL) | 62.5 µM (≈ 20.2 µg/mL) | 32 µM (≈ 10.3 µg/mL) | 8 µM (≈ 2.58 µg/mL) | 32 µM (≈ 10.3 µg/mL) | 16 µM (≈ 5.16 µg/mL) | 32 µM (≈ 10.3 µg/mL) | 16 µM (≈ 5.16 µg/mL) | 8 µM (≈ 2.58 µg/mL)
COc1ccc(Cl)cc1C(=O)Nc1ccc(Cl)cc1 | 62.5 µM (≈ 18.5 µg/mL) | 125 µM (≈ 37 µg/mL) | 250 µM (≈ 74 µg/mL) | 125 µM (≈ 37 µg/mL) | 62.5 µM (≈ 18.5 µg/mL) | 250 µM (≈ 74 µg/mL) | 62.5 µM (≈ 18.5 µg/mL) | 62.5 µM (≈ 18.5 µg/mL) | 62.5 µM (≈ 18.5 µg/mL) | 62.5 µM (≈ 18.5 µg/mL)
O=C(Nc1ccc(Cl)c(Cl)c1)c1ccc(Cl)cc1O | 4 µM (≈ 1.27 µg/mL) |  | 8 µM (≈ 2.53 µg/mL) |  | 4 µM (≈ 1.27 µg/mL) | 8 µM (≈ 2.53 µg/mL) | 16 µM (≈ 5.07 µg/mL) |  | 16 µM (≈ 5.07 µg/mL) | 
O=C(Nc1ccc(Br)cc1)c1cc(Cl)ccc1O | 16 µM (≈ 5.23 µg/mL) |  | 4 µM (≈ 1.31 µg/mL) |  | 8 µM (≈ 2.61 µg/mL) | 4 µM (≈ 1.31 µg/mL) | 8 µM (≈ 2.61 µg/mL) |  | 8 µM (≈ 2.61 µg/mL) | 
COc1ccc(Cl)cc1C(=O)Nc1ccc([N+](=O)[O-])cc1 | 125 µM (≈ 38.3 µg/mL) | 125 µM (≈ 38.3 µg/mL) | 125 µM (≈ 38.3 µg/mL) | 125 µM (≈ 38.3 µg/mL) | 125 µM (≈ 38.3 µg/mL) | 125 µM (≈ 38.3 µg/mL) | 125 µM (≈ 38.3 µg/mL) | 125 µM (≈ 38.3 µg/mL) | 125 µM (≈ 38.3 µg/mL) | 125 µM (≈ 38.3 µg/mL)
O=C(Nc1ccc(Cl)c(Cl)c1)c1cc(Cl)ccc1O | 8 µM (≈ 2.53 µg/mL) |  | 4 µM (≈ 1.27 µg/mL) |  | 4 µM (≈ 1.27 µg/mL) | 4 µM (≈ 1.27 µg/mL) | 16 µM (≈ 5.07 µg/mL) |  | 16 µM (≈ 5.07 µg/mL) | 
O=C(Nc1cccc(Cl)c1)c1ccc(Cl)cc1O | 4 µM (≈ 1.13 µg/mL) |  | 8 µM (≈ 2.26 µg/mL) |  | 4 µM (≈ 1.13 µg/mL) | 4 µM (≈ 1.13 µg/mL) | 16 µM (≈ 4.51 µg/mL) |  | 16 µM (≈ 4.51 µg/mL) | 
O=C(Nc1cccc(Cl)c1)c1cc(Cl)ccc1O | 8 µM (≈ 2.26 µg/mL) |  | 8 µM (≈ 2.26 µg/mL) |  | 4 µM (≈ 1.13 µg/mL) | 4 µM (≈ 1.13 µg/mL) | 8 µM (≈ 2.26 µg/mL) |  | 16 µM (≈ 4.51 µg/mL) | 
COc1cc(Cl)ccc1C(=S)Nc1ccc([N+](=O)[O-])cc1 | 32 µM (≈ 10.3 µg/mL) | 16 µM (≈ 5.16 µg/mL) | 32 µM (≈ 10.3 µg/mL) | 32 µM (≈ 10.3 µg/mL) | 8 µM (≈ 2.58 µg/mL) | 32 µM (≈ 10.3 µg/mL) | 16 µM (≈ 5.16 µg/mL) | 16 µM (≈ 5.16 µg/mL) | 16 µM (≈ 5.16 µg/mL) | 16 µM (≈ 5.16 µg/mL)
COc1cc(Cl)ccc1C(=O)Nc1ccc(C(F)(F)F)cc1 | 125 µM (≈ 41.2 µg/mL) | 125 µM (≈ 41.2 µg/mL) | 125 µM (≈ 41.2 µg/mL) | 125 µM (≈ 41.2 µg/mL) | 125 µM (≈ 41.2 µg/mL) | 125 µM (≈ 41.2 µg/mL) | 62.5 µM (≈ 20.6 µg/mL) | 125 µM (≈ 41.2 µg/mL) | 125 µM (≈ 41.2 µg/mL) | 32 µM (≈ 10.6 µg/mL)
COc1ccc(Cl)cc1C(=S)Nc1ccc(Br)cc1 | 16 µM (≈ 5.71 µg/mL) | 32 µM (≈ 11.4 µg/mL) | 250 µM (≈ 89.2 µg/mL) | 32 µM (≈ 11.4 µg/mL) | 16 µM (≈ 5.71 µg/mL) | 250 µM (≈ 89.2 µg/mL) | 16 µM (≈ 5.71 µg/mL) | 62.5 µM (≈ 22.3 µg/mL) | 16 µM (≈ 5.71 µg/mL) | 16 µM (≈ 5.71 µg/mL)
COc1ccc(Cl)cc1C(=S)Nc1ccc(Cl)cc1 | 16 µM (≈ 5 µg/mL) | 16 µM (≈ 5 µg/mL) | 62.5 µM (≈ 19.5 µg/mL) | 32 µM (≈ 9.99 µg/mL) | 16 µM (≈ 5 µg/mL) | 32 µM (≈ 9.99 µg/mL) | 32 µM (≈ 9.99 µg/mL) | 8 µM (≈ 2.5 µg/mL) | 32 µM (≈ 9.99 µg/mL) | 16 µM (≈ 5 µg/mL)
COc1cc(Cl)ccc1C(=O)Nc1cccc(Cl)c1 | 125 µM (≈ 37 µg/mL) | 62.5 µM (≈ 18.5 µg/mL) | 32 µM (≈ 9.48 µg/mL) | 125 µM (≈ 37 µg/mL) | 125 µM (≈ 37 µg/mL) | 32 µM (≈ 9.48 µg/mL) | 8 µM (≈ 2.37 µg/mL) | 8 µM (≈ 2.37 µg/mL) | 32 µM (≈ 9.48 µg/mL) | 62.5 µM (≈ 18.5 µg/mL)
O=C(Nc1ccc(Cl)cc1)c1cc(Cl)ccc1O | 4 µM (≈ 1.13 µg/mL) |  | 8 µM (≈ 2.26 µg/mL) |  | 4 µM (≈ 1.13 µg/mL) | 8 µM (≈ 2.26 µg/mL) | 8 µM (≈ 2.26 µg/mL) |  | 8 µM (≈ 2.26 µg/mL) | 
COc1ccc(Cl)cc1C(=S)Nc1cccc(Br)c1 | 32 µM (≈ 11.4 µg/mL) | 32 µM (≈ 11.4 µg/mL) | 32 µM (≈ 11.4 µg/mL) | 32 µM (≈ 11.4 µg/mL) | 32 µM (≈ 11.4 µg/mL) | 32 µM (≈ 11.4 µg/mL) | 32 µM (≈ 11.4 µg/mL) | 16 µM (≈ 5.71 µg/mL) | 32 µM (≈ 11.4 µg/mL) | 32 µM (≈ 11.4 µg/mL)
COc1ccc(Cl)cc1C(=O)Nc1cccc([N+](=O)[O-])c1 | 125 µM (≈ 38.3 µg/mL) | 125 µM (≈ 38.3 µg/mL) | 125 µM (≈ 38.3 µg/mL) | 125 µM (≈ 38.3 µg/mL) | 125 µM (≈ 38.3 µg/mL) | 125 µM (≈ 38.3 µg/mL) | 250 µM (≈ 76.7 µg/mL) | 125 µM (≈ 38.3 µg/mL) | 250 µM (≈ 76.7 µg/mL) | 125 µM (≈ 38.3 µg/mL)
